According to paper PMC6397583 (Proceedings of the National Academy of Sciences of the …, 2019):

Test system: E. coli MC1000
Assay: Transmission electron microscopy of peptide-treated bacteria
Format: cell-based, Escherichia coli
Details: 6 × 10^8 cfu E. coli MC1000, 200 µg/mL peptide, 2 h
Outline: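 Bacteria (6 × 10^8 cfu) were exposed to each test peptide (α-defensin or its fragments) at 200 µg/mL for 2 h. They were then fixed and cut into 30-nm sections. Cell envelope and membrane phenotypes were examined by transmission electron microscopy.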

Substance	phenotype of peptide-treated bacteria (TEM)
CATRESLSGVCEISGRLY [HD-5_10–27]	only minor damage in some bacteria while the majority remained unaffected
LYRLCCR [HD-5_26–32]	small vesicular structures inside the bacteria
